Test results as given in ChEMBL document CHEMBL1151261, “Antineoplastic agents. 509: synthesis of fluorcombstatin phosphate and related 3-halostilbenes(1)” (J Nat Prod, 2005).
pIC50: −log10 of the molar value. ≈ marks a conversion by molar mass, not a printed value. Calls of active or inactive are those of the source. No cut-off for these calls is given here.

Assays:
KM-20L2 = test: Cytotoxicity against human KM20L2 cells after 48 hrs by sulforhodamine B assay; type: functional; conditions: KM-20L2, 48 h
In short: (§1)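 Human tumor lines exposed to compound for 48 h, then fixed with trichloroacetic acid and stained with sulforhodamine B (NCI standard protocol); optical density read on a microplate reader. GI50 is the concentration giving a 50% reduction in net protein increase, calculated from optical density data.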

DU-145 = test: Cytotoxicity against human DU145 cells after 48 hrs by sulforhodamine B assay; type: functional; conditions: DU-145, 48 h; in short: as §1
[1] = Inhibition of tubulin polymerization
In short: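 Turbidimetry at 350 nm. Compound at varying concentrations preincubated with 10 μM (1.0 mg/mL) purified tubulin, chilled on ice, then 0.4 mM GTP added and polymerization followed at 30 °C. Extent of polymerization at 20 min measured.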

[2] = Displacement of [3H]colchicine from tubulin
In short: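 [3H]colchicine binding with 1.0 μM tubulin, 5.0 μM [3H]colchicine and inhibitor at 1.0 μM.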

Micrococcus luteus [3] = test: Antimicrobial activity against Micrococcus luteus Presque Isle 456 after 24 hrs by broth microdilution assay; type: functional
In short: (§2)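 NCCLS bacterial broth microdilution (M7-A5). Overnight colonies diluted to about 5×10^5 CFU/mL final; 2-fold compound dilutions (DMSO stock) in cation-adjusted Mueller Hinton II broth; DMSO turbidity control; 35 °C without agitation, 24 h. MIC = lowest concentration with optically clear wells.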

Neisseria gonorrhoeae [4] = test: Antimicrobial activity against Neisseria gonorrhoeae ATCC 49226 after 24 hrs by broth microdilution assay; type: functional; conditions: ATCC 49226, 24 h
In short: (§3)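 Neisseria tested by NCCLS broth microdilution in gonococcal typing broth. Final inoculum about 5×10^5 CFU/mL; 2-fold compound dilutions from DMSO; DMSO turbidity control; 37 °C with 5% CO₂ without agitation, 24 h. MIC = lowest concentration with no visible growth.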

Cryptococcus neoformans [5] = test: Antimicrobial activity against Cryptococcus neoformans ATCC 90112 at 64 ug/mL after 72 hrs by broth microdilution assay; type: functional, organism-based
In short: (§4)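 Yeast NCCLS broth microdilution (M27-A). Inoculum 0.5 to 2.5×10^3 CFU/mL; 2-fold dilutions in 0.165 M MOPS-buffered RPMI 1640, pH 7.0; compound from DMSO, DMSO-only turbidity control; 35 °C without agitation; read at 72 h (Cryptococcus). MIC = lowest concentration giving no visible growth.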

Candida albicans = test: Antimicrobial activity against Candida albicans ATCC 90028 at 64 ug/mL after 48 hrs by broth microdilution assay; type: functional, organism-based
In short: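 Yeast NCCLS broth microdilution (M27-A). Inoculum 0.5 to 2.5×10^3 CFU/mL; 2-fold dilutions in 0.165 M MOPS-buffered RPMI 1640, pH 7.0; compound from DMSO, DMSO-only turbidity control; 35 °C without agitation; read at 48 h (Candida). MIC = lowest concentration giving no visible growth.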

Staphylococcus aureus = test: Antimicrobial activity against Staphylococcus aureus ATCC 29213 at 64 ug/mL after 24 hrs by broth microdilution assay; type: functional, organism-based; in short: as §2
Streptococcus pneumoniae [6] = test: Antimicrobial activity against Streptococcus pneumoniae ATCC 6303 at 64 ug/mL after 24 hrs by broth microdilution assay; type: functional, organism-based
In short: (§5)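 Streptococcus tested by NCCLS broth microdilution in cation-adjusted MHII broth with 3% lysed horse blood. Final inoculum about 5×10^5 CFU/mL; 2-fold compound dilutions from DMSO; DMSO turbidity control; 35 °C without agitation, 24 h. MIC = lowest concentration with no visible growth.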

Enterococcus faecalis = test: Antimicrobial activity against Enterococcus faecalis ATCC 29212 at 64 ug/mL after 24 hrs by broth microdilution assay; type: functional, organism-based; in short: as §2
Escherichia coli = test: Antimicrobial activity against Escherichia coli ATCC 25922 at 64 ug/mL after 24 hrs by broth microdilution assay; type: functional, organism-based; in short: as §2
Enterobacter cloacae = test: Antimicrobial activity against Enterobacter cloacae ATCC 13047 at 64 ug/mL after 24 hrs by broth microdilution assay; type: functional, organism-based; in short: as §2
[7] = system: Stenotrophomonas maltophilia; test: Antimicrobial activity against Stenotrophomonas maltophilia ATCC 13637 at 64 ug/mL after 24 hrs by broth microdilution assay; type: functional, organism-based; in short: as §2
NCI-H460 = test: Cytotoxicity against human NCI-H460 cells after 48 hrs by sulforhodamine B assay; type: functional; conditions: NCI-H460, 48 h; in short: as §1
BXPC-3 = test: Cytotoxicity against human BxPC3 cells after 48 hrs by sulforhodamine B assay; type: functional; conditions: BXPC-3, 48 h; in short: as §1
MCF7 = test: Cytotoxicity against human MCF7 cells after 48 hrs by sulforhodamine B assay; type: functional; conditions: MCF7, 48 h; in short: as §1
SF-268 = test: Cytotoxicity against human SF268 cells after 48 hrs by sulforhodamine B assay; type: functional; conditions: SF-268, 48 h; in short: as §1
P388 = test: Cytotoxicity against mouse P388 cells after 48 hrs by Coulter particle counting; conditions: P388, 48 h, read-out: ED50 (the source's name)
Micrococcus luteus [8] = test: Antimicrobial activity against Micrococcus luteus Presque Isle 456 at 64 ug/mL after 24 hrs by broth microdilution assay; type: functional, organism-based; in short: as §2
Neisseria gonorrhoeae [9] = test: Antimicrobial activity against Neisseria gonorrhoeae ATCC 49226 at 64 ug/mL after 24 hrs by broth microdilution assay; type: functional, organism-based; in short: as §3
HUVEC [10] = test: Induction of microtubule damage in HUVEC at 1 uM after 30 mins; type: functional, cell-based; conditions: Homo sapiens
In short: (§6)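 Primary HUVECs from umbilical cords grown in M199 with 20% human serum, CD31-authenticated. About 3×10^4 cells on gelatin-coated coverslips, 24 h at 37 °C, then compound from DMSO for 30 min to 4 h, in duplicate. Cells methanol-fixed, stained with anti-α-tubulin and TRITC secondary plus Hoechst, imaged by confocal microscopy and scored for microtubule damage.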

HUVEC [11] = test: Induction of microtubule damage in HUVEC at 1 uM after 1 hr; type: functional, cell-based; conditions: Homo sapiens; in short: as §6
HUVEC [12] = test: Induction of microtubule depolymerization in HUVEC at 10 uM after 30 mins; type: functional, cell-based; conditions: Homo sapiens; in short: as §6
HUVEC [13] = test: Induction of microtubule depolymerization in HUVEC at 10 uM after 1 hr; type: functional, cell-based; conditions: Homo sapiens; in short: as §6
HUVEC [14] = test: Induction of microtubule depolymerization in HUVEC at 10 uM after 2 hrs; type: functional, cell-based; conditions: Homo sapiens; in short: as §6
HUVEC [15] = test: Induction of microtubule depolymerization in HUVEC at 10 uM after 4 hrs; type: functional, cell-based; conditions: Homo sapiens; in short: as §6
HUVEC [16] = test: Induction of microtubule depolymerization in HUVEC at 1 uM after 2 hrs; type: functional, cell-based; conditions: Homo sapiens
In short: (§7)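 Primary HUVECs from umbilical cords, grown in M199 with 20% human serum, were seeded (~3×10^4) on gelatin-coated coverslips and grown 24 h at 37 °C. Compound in DMSO was added (final 1, 10 or 100 μM), with duplicate plates. Cells were fixed in ice-cold methanol and immunostained for α-tubulin (TRITC secondary) and with Hoechst. Microtubule disruption was scored by confocal microscopy.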

HUVEC [17] = test: Induction of microtubule depolymerization in HUVEC at 1 uM after 4 hrs; type: functional, cell-based; conditions: Homo sapiens; in short: as §7
Cryptococcus neoformans [18] = test: Antimicrobial activity against Cryptococcus neoformans ATCC 90112 after 72 hrs by broth microdilution assay; type: functional; conditions: ATCC 90112, 72 h; in short: as §4
Streptococcus pneumoniae [19] = test: Antimicrobial activity against Streptococcus pneumoniae ATCC 6303 after 24 hrs by broth microdilution assay; type: functional; conditions: ATCC 6303, 24 h; in short: as §5

| Structure (SMILES) | GI50 (KM-20L2) [µg/mL] | GI50 (DU-145) [µg/mL] | pIC50 [1] | Activity [2] [%] | MIC (Micrococcus luteus [3]) [µg/mL] | MIC (Neisseria gonorrhoeae [4]) [µg/mL] | Activity (Cryptococcus neoformans [5]) | Activity (Candida albicans) | Activity (Staphylococcus aureus) | Activity (Streptococcus pneumoniae [6]) | Activity (Enterococcus faecalis) | Activity (Escherichia coli) | Activity (Enterobacter cloacae) | Activity [7] | GI50 (NCI-H460) [µg/mL] | GI50 (BXPC-3) [µg/mL] | GI50 (MCF7) [µg/mL] | GI50 (SF-268) [µg/mL] | EC50 (P388) [µg/mL] | Activity (Micrococcus luteus [8]) | other results |
| --- | --- | --- | --- | --- | --- | --- | --- | --- | --- | --- | --- | --- | --- | --- | --- | --- | --- | --- | --- | --- | --- |
| COc1ccc(/C=C\c2cc(Br)c(OC)c(OC)c2)cc1O | 0.59 (≈ 1.62 µM) | 0.00082 (≈ 0.00225 µM) | 5.82 | 89 | 32 (≈ 87.6 µM) | 32 (≈ 87.6 µM) | inactive | inactive | inactive | inactive | inactive | inactive | inactive | inactive | 0.00038 (≈ 0.00104 µM) | 0.64 (≈ 1.75 µM) | 0.00046 (≈ 0.00126 µM) | 0.0005 (≈ 0.00137 µM) | 0.0021 (≈ 0.00575 µM) |  |  |
| COc1ccc(/C=C/c2cc(Br)c(OC)c(OC)c2)cc1O | 1.2 (≈ 3.29 µM) | 0.13 (≈ 0.356 µM) |  |  |  |  | inactive | inactive | inactive | inactive | inactive | inactive | inactive | inactive | 0.15 (≈ 0.411 µM) | 1.6 (≈ 4.38 µM) | 0.14 (≈ 0.383 µM) | 0.18 (≈ 0.493 µM) | 0.0174 (≈ 0.0476 µM) | inactive | Activity (Neisseria gonorrhoeae [9]): inactive |
| COc1ccc(/C=C\c2cc(F)c(OC)c(OC)c2)cc1OP(=O)(O)O |  |  |  |  |  |  | inactive | inactive | inactive | inactive | inactive | inactive | inactive | inactive |  |  |  |  |  | inactive |  |
| COc1ccc(/C=C\c2cc(Cl)c(OC)c(OC)c2)cc1O | 0.27 (≈ 0.842 µM) | 0.00025 (≈ 0.000779 µM) | 5.80 | 85 | 32 (≈ 99.8 µM) | 16 (≈ 49.9 µM) |  | inactive | inactive |  | inactive | inactive | inactive | inactive | 0.00026 (≈ 0.000811 µM) | 0.32 (≈ 0.998 µM) | 0.0026 (≈ 0.00811 µM) | < 0.0009 | 0.0024 (≈ 0.00748 µM) |  | Activity (HUVEC [10]): Active; Activity (HUVEC [11]): Active; Activity (HUVEC [12]): Active; Activity (HUVEC [13]): Active; Activity (HUVEC [14]): Active; Activity (HUVEC [15]): Active; Activity (HUVEC [16]): Active; Activity (HUVEC [17]): Active; MIC (Cryptococcus neoformans [18]): 64 µg/mL (≈ 200 µM); MIC (Streptococcus pneumoniae [19]): 32 µg/mL (≈ 99.8 µM) |
